# Organism: Mus musculus
# Test: Percent recovery of twitch height after 30-40 washes with buffer using mouse vas deferens preparation
# Format: functional
# Conditions: not given
# Method in brief: (§1)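 After agonist treatment, the electrically stimulated guinea pig ileum or mouse vas deferens was washed 30-40 times with buffer alone. Percent recovery of twitch height was recorded, n = 1.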
row,Structure (SMILES),Recovery
1,CN(C(=O)Cc1ccc(Cl)c(Cl)c1)[C@H](CN1CCCC1)c1cccc(NC(=O)C/N=C(S)/N=C2\C=CC(=C3c4ccc(O)cc4Oc4cc(O)ccc43)C(C(=O)O)=C2)c1,79%
2,CN(C(=O)Cc1ccc(Cl)c(Cl)c1)[C@H](CN1CCCC1)c1cccc(NC(=O)CNC(=O)C/N=C(S)/N=C2\C=CC(=C3c4ccc(O)cc4Oc4cc(O)ccc43)C(C(=O)O)=C2)c1,100%
3,CN(C(=O)Cc1ccc(Cl)c(Cl)c1)[C@H](CN1CCCC1)c1cccc(NC(=O)CNC(=O)CNC(=O)CNC(=O)C/N=C(S)/N=C2\C=CC(=C3c4ccc(O)cc4Oc4cc(O)ccc43)C(C(=O)O)=C2)c1,100%
4,CN(C(=O)Cc1ccc(Cl)c(Cl)c1)[C@H](CN1CCCC1)c1cccc(N/C(S)=N/c2ccc(-c3c4ccc(=O)cc-4oc4cc(O)ccc34)c(C(=O)O)c2)c1,100%

# Target: Kappa-type opioid receptor (Mus musculus, UniProt P33534)
# Test: Inhibitory activity against Opioid receptor kappa 1 in electrically stimulated mouse vas deferens (MVD) preparation.
# Conditions: not given
# Method in brief: (§2)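 Electrically stimulated guinea pig longitudinal ileal muscle or mouse vas deferens preparations, run per earlier work. The read-out is inhibition of twitch, given as IC50 (nM), arithmetic mean ± SEM of at least three experiments.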
# Sequence of Kappa-type opioid receptor (Mus musculus, UniProt P33534) (P33534 whole entry): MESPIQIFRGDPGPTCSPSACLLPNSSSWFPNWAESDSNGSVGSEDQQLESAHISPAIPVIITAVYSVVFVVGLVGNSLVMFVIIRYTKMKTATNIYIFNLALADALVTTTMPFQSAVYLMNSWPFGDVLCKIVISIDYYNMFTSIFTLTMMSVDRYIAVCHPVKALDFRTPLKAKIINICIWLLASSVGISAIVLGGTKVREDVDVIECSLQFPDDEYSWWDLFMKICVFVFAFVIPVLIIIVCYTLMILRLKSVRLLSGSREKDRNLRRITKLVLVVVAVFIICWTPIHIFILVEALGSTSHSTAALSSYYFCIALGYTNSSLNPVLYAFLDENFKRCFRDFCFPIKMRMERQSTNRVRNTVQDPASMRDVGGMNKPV
row,Structure (SMILES),IC50
1,CN(C(=O)Cc1ccc(Cl)c(Cl)c1)C(CN1CCCC1)c1ccc(N/C(S)=N/c2ccc(-c3c4ccc(=O)cc-4oc4cc(O)ccc34)c(C(=O)O)c2)cc1 (centres undefined),12.6 nM
2,CN(C(=O)Cc1ccc(Cl)c(Cl)c1)[C@H](CN1CCCC1)c1cccc(NC(=O)C/N=C(S)/N=C2\C=CC(=C3c4ccc(O)cc4Oc4cc(O)ccc43)C(C(=O)O)=C2)c1,1.2 nM
3,CN(C(=O)Cc1ccc(Cl)c(Cl)c1)C(CN1CCCC1)c1ccc(NC(=O)CNC(=O)CNC(=O)CNC(=O)C/N=C(S)\N=C2/C=CC(=C3c4ccc(O)cc4Oc4cc(O)ccc43)C(C(=O)O)=C2)cc1 (centres undefined),421 nM
4,CN(C(=O)Cc1ccc(Cl)c(Cl)c1)[C@H](CN1CCCC1)c1cccc(NC(=O)CNC(=O)C/N=C(S)/N=C2\C=CC(=C3c4ccc(O)cc4Oc4cc(O)ccc43)C(C(=O)O)=C2)c1,1.5 nM
5,CN(C(=O)Cc1ccc(Cl)c(Cl)c1)[C@H](CN1CCCC1)c1cccc(NC(=O)CNC(=O)CNC(=O)CNC(=O)C/N=C(S)/N=C2\C=CC(=C3c4ccc(O)cc4Oc4cc(O)ccc43)C(C(=O)O)=C2)c1,6.5 nM
6,CN(C(=O)Cc1ccc(Cl)c(Cl)c1)C(CN1CCCC1)c1ccc(NC(=O)C/N=C(S)/N=C2\C=CC(=C3c4ccc(O)cc4Oc4cc(O)ccc43)C(C(=O)O)=C2)cc1 (centres undefined),102 nM
7,CN(C(=O)Cc1ccc(Cl)c(Cl)c1)[C@H](CN1CCCC1)c1cccc(NC(=S)Nc2ccc(-c3c4ccc(=O)cc-4oc4cc(O)ccc34)c(C(=O)O)c2)c1,1.2 nM
8,CN(C(=O)Cc1ccc(Cl)c(Cl)c1)C(CN1CCCC1)c1ccc(NC(=O)CNC(=O)C/N=C(S)\N=C2/C=CC(=C3c4ccc(O)cc4Oc4cc(O)ccc43)C(C(=O)O)=C2)cc1 (centres undefined),170 nM

# Organism: Cavia porcellus
# Test: Percent recovery after treatment with 500 nM of NTX and removal of NTX by 40 washes with buffer using smooth guinea pig ileal muscle
# Format: functional
# Conditions: Muscle tissue
# Method in brief: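 Agonist-treated guinea pig ileum was incubated with 500 nM naltrexone for 10 min. NTX was then removed by 40 washes with buffer, and recovery of electrically evoked twitch height was recorded as percent. n = 1.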
row,Structure (SMILES),Recovery
1,CN(C(=O)Cc1ccc(Cl)c(Cl)c1)[C@H](CN1CCCC1)c1cccc(NC(=O)C/N=C(S)/N=C2\C=CC(=C3c4ccc(O)cc4Oc4cc(O)ccc43)C(C(=O)O)=C2)c1,97%
2,CN(C(=O)Cc1ccc(Cl)c(Cl)c1)[C@H](CN1CCCC1)c1ccccc1,32%
3,CN(C(=O)Cc1ccc(Cl)c(Cl)c1)[C@H](CN1CCCC1)c1cccc(NC(=O)CNC(=O)C/N=C(S)/N=C2\C=CC(=C3c4ccc(O)cc4Oc4cc(O)ccc43)C(C(=O)O)=C2)c1,37%
4,CN(C(=O)Cc1ccc(Cl)c(Cl)c1)[C@H](CN1CCCC1)c1cccc(NC(=O)CNC(=O)CNC(=O)CNC(=O)C/N=C(S)/N=C2\C=CC(=C3c4ccc(O)cc4Oc4cc(O)ccc43)C(C(=O)O)=C2)c1,131%
5,CN(C(=O)Cc1ccc(Cl)c(Cl)c1)[C@H](CN1CCCC1)c1cccc(N/C(S)=N/c2ccc(-c3c4ccc(=O)cc-4oc4cc(O)ccc34)c(C(=O)O)c2)c1,61%

# Target: T1, Kappa-type opioid receptor (Cavia porcellus, UniProt P41144)
# Test: Binding affinity towards Opioid receptor kappa 1 in guinea pig brain
# Conditions: not given
# Method in brief: (§3)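 Competition binding against radioligands in guinea pig brain membranes, modified from a published method. κ: 1 nM [³H]U69,593; µ: 2 nM [³H]DAMGO; δ1: 5 nM [³H]DPDPE; δ2: 2 nM [³H]DSLET. Ki values are geometric means of three experiments.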
# T1 sequence (P41144 whole entry): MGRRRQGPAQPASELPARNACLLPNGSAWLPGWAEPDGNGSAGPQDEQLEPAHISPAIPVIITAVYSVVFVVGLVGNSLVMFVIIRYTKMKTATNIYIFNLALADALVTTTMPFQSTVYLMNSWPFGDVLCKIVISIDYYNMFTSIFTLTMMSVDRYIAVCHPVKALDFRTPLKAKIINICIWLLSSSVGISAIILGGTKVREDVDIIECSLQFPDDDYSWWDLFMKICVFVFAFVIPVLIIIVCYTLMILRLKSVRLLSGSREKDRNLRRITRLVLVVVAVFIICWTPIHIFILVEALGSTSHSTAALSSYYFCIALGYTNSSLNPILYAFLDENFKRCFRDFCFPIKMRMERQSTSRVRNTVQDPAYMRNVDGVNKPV
row,Structure (SMILES),Ki
1,CN(C(=O)Cc1ccc(Cl)c(Cl)c1)[C@H](CN1CCCC1)c1cccc(NC(=O)C/N=C(S)/N=C2\C=CC(=C3c4ccc(O)cc4Oc4cc(O)ccc43)C(C(=O)O)=C2)c1,0.31 nM
2,CN(C(=O)Cc1ccc(Cl)c(Cl)c1)[C@H](CN1CCCC1)c1cccc(NC(=O)CNC(=O)CNC(=O)CNC(=O)C/N=C(S)/N=C2\C=CC(=C3c4ccc(O)cc4Oc4cc(O)ccc43)C(C(=O)O)=C2)c1,0.91 nM

# Target: Mu-type opioid receptor (Cavia porcellus, UniProt P97266)
# Test: Binding affinity towards Opioid receptor mu 1 in guinea pig brain
# Conditions: not given
# Method in brief: as §3
# Sequence of Mu-type opioid receptor (P97266 whole entry): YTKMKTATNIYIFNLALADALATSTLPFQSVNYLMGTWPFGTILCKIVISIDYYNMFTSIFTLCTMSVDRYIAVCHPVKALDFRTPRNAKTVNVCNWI
row,Structure (SMILES),Ki
1,CN(C(=O)Cc1ccc(Cl)c(Cl)c1)[C@H](CN1CCCC1)c1cccc(NC(=O)C/N=C(S)/N=C2\C=CC(=C3c4ccc(O)cc4Oc4cc(O)ccc43)C(C(=O)O)=C2)c1,286 nM
2,CN(C(=O)Cc1ccc(Cl)c(Cl)c1)[C@H](CN1CCCC1)c1cccc(NC(=O)CNC(=O)CNC(=O)CNC(=O)C/N=C(S)/N=C2\C=CC(=C3c4ccc(O)cc4Oc4cc(O)ccc43)C(C(=O)O)=C2)c1,631 nM

# Organism: Cavia porcellus
# Test: Percent recovery of twitch height after 30-40 washes with buffer using smooth guinea pig ileal muscle
# Format: functional
# Conditions: Muscle tissue
# Method in brief: as §1
row,Structure (SMILES),Recovery
1,CN(C(=O)Cc1ccc(Cl)c(Cl)c1)[C@H](CN1CCCC1)c1cccc(NC(=O)C/N=C(S)/N=C2\C=CC(=C3c4ccc(O)cc4Oc4cc(O)ccc43)C(C(=O)O)=C2)c1,39%
2,CN(C(=O)Cc1ccc(Cl)c(Cl)c1)[C@H](CN1CCCC1)c1ccccc1,20%
3,CN(C(=O)Cc1ccc(Cl)c(Cl)c1)[C@H](CN1CCCC1)c1cccc(NC(=O)CNC(=O)C/N=C(S)/N=C2\C=CC(=C3c4ccc(O)cc4Oc4cc(O)ccc43)C(C(=O)O)=C2)c1,34%
4,CN(C(=O)Cc1ccc(Cl)c(Cl)c1)[C@H](CN1CCCC1)c1cccc(NC(=O)CNC(=O)CNC(=O)CNC(=O)C/N=C(S)/N=C2\C=CC(=C3c4ccc(O)cc4Oc4cc(O)ccc43)C(C(=O)O)=C2)c1,44%
5,CN(C(=O)Cc1ccc(Cl)c(Cl)c1)[C@H](CN1CCCC1)c1cccc(N/C(S)=N/c2ccc(-c3c4ccc(=O)cc-4oc4cc(O)ccc34)c(C(=O)O)c2)c1,21%

# Target: T1, Kappa-type opioid receptor
# Test: Inhibitory activity against Opioid receptor kappa 1 in electrically stimulated guinea pig longitudinal ileal muscle (GPI) preparation.
# Conditions: not given
# Method in brief: as §2
row,Structure (SMILES),IC50
1,CN(C(=O)Cc1ccc(Cl)c(Cl)c1)C(CN1CCCC1)c1ccc(N/C(S)=N/c2ccc(-c3c4ccc(=O)cc-4oc4cc(O)ccc34)c(C(=O)O)c2)cc1 (centres undefined),5.2 nM
2,CN(C(=O)Cc1ccc(Cl)c(Cl)c1)[C@H](CN1CCCC1)c1cccc(NC(=O)C/N=C(S)/N=C2\C=CC(=C3c4ccc(O)cc4Oc4cc(O)ccc43)C(C(=O)O)=C2)c1,0.17 nM
3,CN(C(=O)Cc1ccc(Cl)c(Cl)c1)C(CN1CCCC1)c1ccc(NC(=O)CNC(=O)CNC(=O)CNC(=O)C/N=C(S)\N=C2/C=CC(=C3c4ccc(O)cc4Oc4cc(O)ccc43)C(C(=O)O)=C2)cc1 (centres undefined),166 nM
4,CN(C(=O)Cc1ccc(Cl)c(Cl)c1)[C@H](CN1CCCC1)c1cccc(NC(=O)CNC(=O)C/N=C(S)/N=C2\C=CC(=C3c4ccc(O)cc4Oc4cc(O)ccc43)C(C(=O)O)=C2)c1,1.2 nM
5,CN(C(=O)Cc1ccc(Cl)c(Cl)c1)[C@H](CN1CCCC1)c1cccc(NC(=O)CNC(=O)CNC(=O)CNC(=O)C/N=C(S)/N=C2\C=CC(=C3c4ccc(O)cc4Oc4cc(O)ccc43)C(C(=O)O)=C2)c1,0.15 nM
6,CN(C(=O)Cc1ccc(Cl)c(Cl)c1)C(CN1CCCC1)c1ccc(NC(=O)C/N=C(S)/N=C2\C=CC(=C3c4ccc(O)cc4Oc4cc(O)ccc43)C(C(=O)O)=C2)cc1 (centres undefined),62 nM
7,CN(C(=O)Cc1ccc(Cl)c(Cl)c1)[C@H](CN1CCCC1)c1cccc(NC(=S)Nc2ccc(-c3c4ccc(=O)cc-4oc4cc(O)ccc34)c(C(=O)O)c2)c1,0.37 nM
8,CN(C(=O)Cc1ccc(Cl)c(Cl)c1)C(CN1CCCC1)c1ccc(NC(=O)CNC(=O)C/N=C(S)\N=C2/C=CC(=C3c4ccc(O)cc4Oc4cc(O)ccc43)C(C(=O)O)=C2)cc1 (centres undefined),48 nM

# From ChEMBL document CHEMBL1129555, “Arylacetamide-derived fluorescent probes: synthesis, biological evaluation, and direct fluorescent labeling of kappa opioid receptors in mouse microglial cells” (J Med Chem, 1996)
